According to ChEMBL document CHEMBL1134773, “Design and synthesis of potent and selective alpha(4)beta(7) integrin antagonists” (J Med Chem, 2001):

target: Integrin alpha-4/beta-7 (Homo sapiens) (UniProt P13612+P26010); test: Ability to inhibit adhesion of alpha4-beta7 integrin expressing 38-beta7 lymphoma cells to chinese hamster ovary (CHO) cells stably transfected with MAdCAM-1; format: cell-based
Outline: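 38-β7 lymphoma cells (α4β7+) labelled 30 min at 37 °C with 12 μg/mL H33342, then 8×10^5/mL in buffer with 1.0 mM Ca2+/Mg2+. Preincubated 10 min at 37 °C with peptide at 1 mg/mL final. Allowed to adhere 30 min at 37 °C to confluent MAdCAM-1-transfected CHO monolayers (seeded 24 h before). Nonadherent cells removed by inverse centrifugation. Result given as % of medium control, mean of two experiments.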

| Compound | Adhesion [%] |
| --- | --- |
| CC(C)C[C@@H]1NC(=O)[C@@H](CC(=O)O)NC(=O)[C@@H](Cc2ccccc2)NC(=O)[C@@H](C)NC(=O)[C@H]([C@@H](C)O)NC(=O)[C@@H](CC(=O)O)NC1=O | 86 |
| CC[C@H](C)[C@H]1NC(=O)[C@H](C)NC(=O)[C@@H](C)NC(=O)[C@H]([C@@H](C)O)NC(=O)[C@@H](CC(=O)O)NC1=O (stereo in doubt; P1) | 100 |
| CC(C)C[C@@H]1NC(=O)[C@@H](C)NC(=O)[C@H](C)NC(=O)[C@H]2CCCN2C(=O)[C@H]([C@@H](C)O)NC(=O)[C@@H](CC(=O)O)NC1=O | 111 |
| CC(C)C[C@@H]1NC(=O)[C@@H](CC(=O)O)NC(=O)[C@@H](CC(=O)O)NC(=O)[C@@H](C)NC(=O)[C@H]([C@@H](C)O)NC(=O)[C@@H](CC(=O)O)NC1=O | 99 |
| CC(C)C[C@@H]1NC(=O)[C@@H](C)NC(=O)[C@H]2CCCN2C(=O)[C@@H](C)NC(=O)[C@H](C(C)C)NC(=O)[C@@H](CC(=O)O)NC1=O | 50 |
| CC(C)C[C@@H]1NC(=O)[C@@H](Cc2ccccc2)NC(=O)[C@H]2CCCN2C(=O)[C@@H](CCCCN)NC(=O)[C@H]([C@@H](C)O)NC(=O)[C@@H](CC(=O)O)NC1=O | 85 |
| CC(C)C[C@@H]1NC(=O)[C@@H](C)NC(=O)[C@H]2CCCN2C(=O)[C@@H](CC(=O)O)NC(=O)[C@H]([C@@H](C)O)NC(=O)[C@@H](CC(=O)O)NC1=O | 47 |
| CC(C)C[C@@H]1NC(=O)[C@@H](Cc2ccc(O)cc2)NC(=O)[C@H]2CCCN2C(=O)[C@@H](CCCCN)NC(=O)[C@H]([C@@H](C)O)NC(=O)[C@@H](CC(=O)O)NC1=O | 81 |
| CC(C)C[C@@H]1NC(=O)[C@@H](CC(=O)O)NC(=O)[C@H]2CCCN2C(=O)[C@@H](Cc2c[nH]c3ccccc23)NC(=O)[C@H]([C@@H](C)O)NC(=O)[C@@H](CC(=O)O)NC1=O | 87 |
| CC(C)C[C@@H]1NC(=O)[C@@H](C)NC(=O)[C@H]2CCCN2C(=O)[C@@H](C)NC(=O)[C@H]([C@@H](C)O)NC(=O)[C@@H](CC(=O)O)NC1=O | 7 |
| CC(C)C[C@@H]1NC(=O)[C@@H](C)NC(=O)[C@H]2CCCN2C(=O)[C@@H](CC(=O)O)NC(=O)[C@H](C(C)C)NC(=O)[C@@H](CC(=O)O)NC1=O | 40 |
| CC(C)C[C@@H]1NC(=O)[C@@H]([C@@H](C)O)NC(=O)[C@H]2CCCN2C(=O)[C@@H](C)NC(=O)[C@H]([C@@H](C)O)NC(=O)[C@@H](CC(=O)O)NC1=O | 49 |
| CC(C)C[C@@H]1NC(=O)[C@@H](C)NC(=O)[C@H]2CCCN2C(=O)[C@@H](C)NC(=O)[C@H](CO)NC(=O)[C@@H](CC(=O)O)NC1=O | 90 |
| CC(C)C[C@@H]1NC(=O)[C@@H](C)NC(=O)[C@@H](Cc2ccccc2)NC(=O)[C@@H](CC(=O)O)NC(=O)[C@H]([C@@H](C)O)NC(=O)[C@@H](CC(=O)O)NC1=O | 63 |
| CC(C)C[C@@H]1NC(=O)[C@@H](CCCN=C(N)N)NC(=O)[C@H]2CCCN2C(=O)[C@@H](C)NC(=O)[C@H]([C@@H](C)O)NC(=O)[C@@H](CC(=O)O)NC1=O | 26 |
| CC(C)C[C@@H]1NC(=O)[C@H](C)NC(=O)[C@@H](C)NC(=O)[C@@H]([C@@H](C)O)NC(=O)[C@@H](CC(=O)O)NC1=O | 85 |
| CC(C)C[C@@H]1NC(=O)[C@H]2CCCN2C(=O)[C@@H](C)NC(=O)[C@H]([C@@H](C)O)NC(=O)[C@@H](CC(=O)O)NC1=O | 74 |
| C[C@H]1NC(=O)[C@H]2CCCN2C(=O)[C@@H](CC(=O)O)NC(=O)[C@H]([C@@H](C)O)NC(=O)[C@@H](CC(=O)O)NC(=O)[C@@H](c2ccccc2)NC1=O | 114 |
| CC(C)C[C@@H]1NC(=O)[C@H](C)NC(=O)[C@H]2CCCN2C(=O)[C@H]([C@@H](C)O)NC(=O)[C@@H](CC(=O)O)NC1=O | 89 |
| C[C@H]1NC(=O)[C@H]2CCCN2C(=O)[C@@H](C)NC(=O)[C@H]([C@@H](C)O)NC(=O)[C@@H](CC(=O)O)NC(=O)CNC1=O | 105 |
| CC(C)C[C@@H]1NC(=O)[C@@H](CC(=O)O)NC(=O)[C@H]2CCCN2C(=O)[C@@H](Cc2ccc(O)cc2)NC(=O)[C@H]([C@@H](C)O)NC(=O)[C@@H](CC(=O)O)NC1=O | 76 |
| CC(C)C[C@@H]1NC(=O)[C@@H](C)NC(=O)[C@H]2CCCN2C(=O)[C@@H](C)NC(=O)CNC(=O)[C@@H](CC(=O)O)NC1=O | 91 |
| CC[C@H](C)[C@H]1NC(=O)[C@H](C)NC(=O)[C@@H](C)NC(=O)[C@H]([C@@H](C)O)NC(=O)[C@@H](CC(=O)O)NC1=O (stereo in doubt; P6) | 63 |
| CC(C)C[C@@H]1NC(=O)[C@H]2CCCN2C(=O)[C@H](C)NC(=O)[C@@H](C)NC(=O)[C@H]([C@@H](C)O)NC(=O)[C@@H](CC(=O)O)NC1=O | 30 |
| CC(C)C[C@@H]1NC(=O)[C@@H](CC(=O)O)NC(=O)[C@H]2CCCN2C(=O)[C@@H](C)NC(=O)[C@H]([C@@H](C)O)NC(=O)[C@@H](CC(=O)O)NC1=O | 115 |

Further lines, results first:

| Adhesion [%] | Compound |
| --- | --- |
| 58 | CC(C)C[C@@H]1NC(=O)C(C2CCCCC2)NC(=O)[C@H]2CCCN2C(=O)[C@@H](CC(=O)O)NC(=O)[C@H]([C@@H](C)O)NC(=O)[C@@H](CC(=O)O)NC1=O (stereo partly drawn) |
| 64 | CC[C@H](C)[C@@H]1NC(=O)[C@@H](C)NC(=O)[C@H]2CCCN2C(=O)[C@@H](C)NC(=O)[C@H]([C@@H](C)O)NC(=O)[C@@H](CC(=O)O)NC1=O |
| 56 | CC(C)C[C@@H]1NC(=O)[C@@H](Cc2ccccc2)NC(=O)[C@@H](Cc2ccccc2)NC(=O)[C@@H](CC(=O)O)NC(=O)[C@H]([C@@H](C)O)NC(=O)[C@@H](CC(=O)O)NC1=O |
| 137 | CC[C@H](C)[C@@H]1NC(=O)[C@H](C)NC(=O)[C@@H](C)NC(=O)[C@H]([C@@H](C)O)NC(=O)[C@@H](CC(=O)O)NC1=O |
| 102 | CC(C)C[C@@H]1NC(=O)[C@@H](CC(=O)O)NC(=O)[C@H]2CCCN2C(=O)[C@@H](CCCCN)NC(=O)[C@H]([C@@H](C)O)NC(=O)[C@@H](CC(=O)O)NC1=O |
| 83 | CSCC[C@H]1NC(=O)[C@H]([C@@H](C)O)NC(=O)[C@@H](CC(=O)O)NC(=O)[C@H](CC(C)C)NC(=O)[C@@H](CC(=O)O)NC(=O)[C@H]2CCCN2C1=O |
| 100 | CC(C)C[C@@H]1NC(=O)[C@@H](CC(=O)O)NC(=O)[C@H]2CCCN2C(=O)[C@@H](Cc2ccccc2)NC(=O)[C@H]([C@@H](C)O)NC(=O)[C@@H](CC(=O)O)NC1=O |
| 85 | CC(C)C[C@@H]1NC(=O)[C@@H](C)NC(=O)[C@H](C)NC(=O)[C@@H](C)NC(=O)[C@H]([C@@H](C)O)NC(=O)[C@@H](CC(=O)O)NC1=O |
| 98 | C[C@H]1NC(=O)[C@H]2CCCN2C(=O)[C@@H](CC(=O)O)NC(=O)[C@H]([C@@H](C)O)NC(=O)[C@@H](CC(=O)O)NC(=O)[C@H](c2ccccc2)NC1=O |
| 97 | CC(C)[C@@H]1NC(=O)[C@@H](C)NC(=O)[C@H]2CCCN2C(=O)[C@@H](C)NC(=O)[C@H]([C@@H](C)O)NC(=O)[C@@H](CC(=O)O)NC1=O |
| 10 | CC(C)C[C@@H]1NC(=O)[C@@H](Cc2ccc(C(=O)c3ccccc3)cc2)NC(=O)[C@H]2CCCN2C(=O)[C@@H](CC(=O)O)NC(=O)[C@H]([C@@H](C)O)NC(=O)[C@@H](CC(=O)O)NC1=O |
| 65 | CC(C)C[C@@H]1NC(=O)[C@@H](CCC(=O)O)NC(=O)[C@H]2CCCN2C(=O)[C@@H](C)NC(=O)[C@H]([C@@H](C)O)NC(=O)[C@@H](CC(=O)O)NC1=O |
| 9 | CC(C)C[C@@H]1NC(=O)[C@@H]2Cc3ccccc3CN2C(=O)[C@H]2CCCN2C(=O)[C@@H](CC(=O)O)NC(=O)[C@H]([C@@H](C)O)NC(=O)[C@@H](CC(=O)O)NC1=O |
